Measured values: the EternaBench riboswitch data

Test system: MS2 coat protein
Assay: apparent Kd, MS2 coat protein; higher = weaker binding; RNA-MaP array; FMN 200 µM where present
Outline: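 In 100 mM Tris-HCl pH 7.5, 80 mM KCl, 4 mM MgCl2, BSA, DTT, yeast tRNA and Tween-20, SNAP-549-labelled MS2 coat protein was titrated from 0.7 or 1.5 nM, doubling to 3 µM, over designs transcribed by stalled E. coli RNA polymerase on Illumina sequencing-chip clusters. This was done first without ligand, then with ligand held constant. After green signal was normalised to red-channel RNA signal and control-cluster median Fmax, the apparent Kd was taken as the median of filtered per-cluster binding-curve fits.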

[1] = designed as: OFF switch for flavin mononucleotide, no ligand
[2] = ligand present: flavin mononucleotide, designed as: OFF switch for flavin mononucleotide
[3] = designed as: ON switch for flavin mononucleotide, no ligand
[4] = ligand present: flavin mononucleotide, designed as: ON switch for flavin mononucleotide

| Sequence | apparent Kd [1] | apparent Kd [2] | apparent Kd [3] | apparent Kd [4] |
| --- | --- | --- | --- | --- |
| GCGUGGUUCUAGAAGGUGCUAGCGAUAAGCUAGCAAGGAUAUAGACAUGAGGAUCACCCAUGUCUUAGUGAAAUCGACACACGC | 5.35 nM | 5.34 nM | – | – |
| ACAAAUUACUACCAGACAUGAGGAUCACCCAUGUCUCCACCCAGAAGGGCGACUCUGAGCACAGCGCAGGAUAUGGGUGUUCCA | – | – | 59.8 nM | 13.5 nM |
| CAGCUACCCAGUAUGGGUUUAUGUGCAGAAGGCCAGGUACAUGAGGAUCACCCAUGUAAAGAUAUGGAGGAUAUGUUAGUGAAU | – | – | 17.9 nM | 6.66 nM |
| GCAGCGUCUGCAGGAUAUCAGCACGUGUAGUGCUGAGAAGGGCACAUGAGGAUCACCCAUGUGAUCAAUUAAUAGACAUGCUGC | 6.98 nM | 15.5 nM | – | – |
| GAGUAGUCAAAAGGAUAUUGAUUAUUGUAGGAUCAAGAAGGUUUUAACAUGAGGAUCACCCAUGUAGGACUAUUCCUGUGUAUC | – | – | 16.6 nM | 12.2 nM |
| UGUCGGAGCAGAGGAUAUUACAUGAGGAUCACCCAUGUAUGAACCAAUAGCUGGAAACAGCAAUGUAAGAAGGCUGCUGCGACA | 12.8 nM | 182 nM | – | – |
| UGUCUGAUCUAAUAACAUGAGGAUCACCCAUGUGUUCACAACUAGGAUAUCGAUUGUUAAGACGUCGAGAAGGAGUAUACAUUA | 39 nM | 53.5 nM | – | – |
| ACAUUGUUAGGAUAUGCUGCUCGUCACUUGCGUGAUGAGUAGCAGAAGGAACAUGAGGAUCACCCAUGUAAAGA | 33.7 nM | 56.1 nM | – | – |
| UCCUGGCAAGGAUAUACAUGAGGAUCACCCAUGUGGAGUCGAUGCUGAAUUCUAUUGUGUAGAAGGUGCCUUUC | 49.1 nM | 62.3 nM | – | – |
| GACAUGAGGAUCACCCAUGUCCAUGCAAGAGUAGUUGAGACCAGAAGGACCGUGCGGAGCGCAGGGUAGGAUAUGGAGCCCUCA | – | – | 32.4 nM | 9.46 nM |
| AAAAAGUGAGGAUAUGCUGCUCGUCACUUGCGUGAUGAGUAGCAGAAGGCACAUGAGGAUCACCCAUGUGGGAA | 82.6 nM | 170 nM | – | – |
| AUCAUGUAAGGAUAUCUUAUAUGGAUCUUCGGAUCAAGUUAAGAGAAGGUACAUGAGGAUCACCCAUGUAUAAC | 23.2 nM | 35.8 nM | – | – |
| ACAAGAUCAGGAUAUACAUGAGGAUCACCCAUGUAUAUCCAAAAAGGGCCUUCUACAUGUAGAAGGGAUCUUGU | 13.1 nM | 12.6 nM | – | – |
| AGCAAGAGAGGAUAUACAUAGGAAAAAAAAGUCUGAUCCCUACAUGAGGAUCACCCAUGUAGAAGGCUCUGGCA | 69.5 nM | 24.7 nM | – | – |
| UCAUGGUAGCAGGAUAUGCUUGUAAUUUUUUUUGCAGAAGGGCUUACAUGAGGAUCACCCAUGUGUUAGGUCUA | 32.8 nM | 46.7 nM | – | – |
| AGUAAGAUGCAGAAGGUGUCAGCGAGAGCUGCACAUGAGGAUCACCCAUGUUGUCGGUGACGACACAAGGAUAUGCAUCUUACA | – | – | 31.4 nM | 12.8 nM |
| AACUCACAUGAGGAUCACCCAUGUGAGGAUAUAUUGUUAUGGAUGUUAUUUUGUAGUGGUAGAAGGCGCGUGAU | 15.3 nM | 15.2 nM | – | – |
| UUUACAUGAGGAUCACCCAUGUCUGUCACACGGAGGUGCAAUCAGGAUAUGAUCUCAAGAAUGAAUUAGAAGGGAUAGGGAGGG | – | – | 187 nM | 234 nM |
| UUUUUACGAGGAUAUCGAUUGUGGUACAUGAGGAUCACCCAUGUAUGUGAUAUUGUAUUUCGAGAAGGCGUUCAGU | 19.3 nM | 17.8 nM | – | – |
| GGUACCAUCACAGGAUAUGCUAUCCUUUGGGUAGCAGAAGGGUGUAACAUGAGGAUCACCCAUGUGGUGCCAGGGCGUGAGCCC | – | – | 496 nM | 49.9 nM |
| UGGUACUAGGAAGGAUAUGGGAAGAUACAUGAGGAUCACCCAUGUUUAAGAAUGCCGAGAGGCAACUAGAAGGCCCUAGUACCU | – | – | 596 nM | 135 nM |
| AGAAACUACGAGAAGGACAUGUGGUCCUUCUAAAACAUGAGGAUCACCCAUGUAGGAUAUCGUAGUUUCAGGAUCGUGAGAUCA | 35.5 nM | 7.27 nM | – | – |
| ACAUGCAUAGCGAUAUGAUCGAGAGAUCAUGUCGCUAAAAUUAGAAGGACAUGAGGAUCACCCAUGUAGGAUAUGGGAGCAUGA | – | – | 39.9 nM | 10.3 nM |
| GCGUUGAACGAGAAGGCCAAUACAUGAGGAUCACCCAUGUUAAGAUGUUUUGGAGGAUAUCGUACGUCGUCUCAUGAGCAACGC | 6.21 nM | 7.03 nM | – | – |
| UCCUUGUCCUGAGGAUAUCCGCGGUUCCCAAAAGGAGAAGGCAGGACAUGAGGAUCACCCAUGUACCCAGAGAACGUGCAGAGU | 19.2 nM | 129 nM | – | – |
| GACUCGAAUGUAGGAUAUGCUGAGGAAUACUCAGCAGAAGGACAUGAGGAUCACCCAUGUCAAUGAGUGAAUAAUAAACGAGUC | 29.2 nM | 224 nM | – | – |
| AUGUCGCACCAGAAGGGUCAACCAAUAAAUUAGACAGGAUAUGGGCGAUAAGUAUGUCGCGACAUGAGGAUCACCCAUGUCCGG | – | – | 11.6 nM | 5.95 nM |
| GUCUACAUGACAUGAGGAUCACCCAUGUGUUAUAUUUUUACUAAGGAUAUAUUUUUAAUGUUGAGAUAGAAGGUAGUUUCGGUC | 43 nM | 45.5 nM | – | – |

| Sequence | apparent Kd [1] | apparent Kd [2] | apparent Kd [3] | apparent Kd [4] |
| --- | --- | --- | --- | --- |
| GUCAGCUCGUGAGGAUAUACAACACUGCUUCGGCAGUGUAUUAAGAUCACAUGAGGAUCACCCAUGUAGAAGGCAUGAGCUGAU | 14.9 nM | 297 nM | – | – |
| GCAUGAGACUAAGGAUAUGAUGUACCUAUAUGUGACAUGAGGAUCACCCAUGUGGUAAGUAUGAUUCAGAAGGUAGAGAUAUGC | – | – | 67.8 nM | 28.3 nM |
| GUAAAGUGAGGAUAUGGUAAAUUAAUUAUUAAUUAAUUAAUCCAGAAGGCACAUGAGGAUCACCCAUGUAUAUG | 38.2 nM | 61.3 nM | – | – |
| ACAUGAGGAUCACCCAUGUGUGCAUAGGAUAUUGAGGAUUAGGGAUGUUUUUUUGGAUUUGCCCACAAGAAGGAUGAAAGUGUU | – | – | 10.6 nM | 10.5 nM |
| AAGGACUGAAUAAAUAACUCAAAUACAUGAGGAUCACCCAUGUAGGAUAUCGUCAGGAAUACUGACGAGAAGGACAUACAGUCC | 14 nM | 20.2 nM | – | – |
| UUUUCUUUUGUGAGGAUAUACUUCUUUUUUUUUUUGUAGAAGGCACAUGAGGAUCACCCAUGUUUUCUUUUCUG | 18.9 nM | 21.8 nM | – | – |
| GCGUAAGAAUUAAUUGUGACUGACAGAAGGCAAUAGUAUGUGUCCGACAUGAGGAUCACCCAUGUUGAGGAUAUGUCUUGACGC | 4.64 nM | 5 nM | – | – |
| CGUAUGUCAGGAUAUGCGUAAGCCGGUCAGGGCGAGCGGCAGCAGAAGGGACAUGAGGAUCACCCAUGUUCGGG | 64.6 nM | 47.8 nM | – | – |
| UGGUACAUGGGAGGAUAUGGGUUGAUAACAUGAGGAUCACCCAUGUUAAAUAUGCCGAGAGGCAACUAGAAGGCCCAUGUACCU | – | – | 482 nM | 38.2 nM |
| ACGUGACGUUAGGAUAUUAACUACCUGCCAUCUUAAGAAGGAACGACAUGAGGAUCACCCAUGUGAAUCCGCGA | 26.7 nM | 27 nM | – | – |
| GGACGACACAUGAACAUGAGGAUCACCCAUGUAACUAGACAUGAGGAUAUGGAUCCUAAUUGGAUCCAGAAGGCAUGGUCGUCC | – | – | 179 nM | 31.7 nM |
| UCACGGUAUGUAGGAUAUGCAUAGCAUUGCUAUGCAGAAGGACAUGAGGAUCACCCAUGUAUGUAUUCCAUACUAAUCCCGUGU | 6.15 nM | 6.09 nM | – | – |
| AGUGUCAUCGAGAAGGCCUCAACAUGAGGAUCACCCAUGUUGUUACAUGGGAGGAUAUCGAUGAUACAGCUACGUUUCGUAGCA | – | – | 1010 nM | 137 nM |
| UGGUACAUGGGAGGAUAUGGGUUGAUAACAUGAGGAUCACCCAUGUUAAAUGCCGAAAGGCAAAACUAGAAGGCCCAUGUACCU | – | – | 257 nM | 24.5 nM |
| GCCAUUGCAUGAGGAUAUGCUCCCGUUUCGGGAGCAGAAGGCAUGUCAUAAGACAUGAGGAUCACCCAUGUAUUUAAGAUGGCA | – | – | 273 nM | 11.5 nM |
| AGCUACGUUUCGUAGCAGUGUCAUCGAGAAGGCUCAAAUACAUGAGGAUCACCCAUGUUAACAUGGGAGGAUAUCGAUGAUACA | – | – | 63.6 nM | 7.86 nM |
| GAUUGAGAGCAGGAUAUCUUAGAAAUGUAUGAAAGAGAAGGGCUCACAUGAGGAUCACCCAUGUGGUCCUAGAU | 32.7 nM | 256 nM | – | – |
| GUGAGGUCAGGAUAUGCAUGGCGGGACUUGCGUCGUGGCGUGCAGAAGGGACAUGAGGAUCACCCAUGUGGAGU | 157 nM | 238 nM | – | – |
| GGACGUAAAGAGAAGGGCUACUGGUUGAAACCUGCGGCCUCUGGAACAUGAGGAUCACCCAUGUAGCAGGAUAUCUUUGCAUCA | 180 nM | 14.7 nM | – | – |
| GUCAGCUCGUGAGGAUAUACAACACUGCUUCGGGAGUGUAUUAAGAUCACAUGAGGAUCACCCAUGUAGAAGGCACGAGCUGAU | 15 nM | 254 nM | – | – |
| AUAUAACAUGAGGAUCACCCAUGUCUCUAAAGUCGAGGAUAUGGGCAGGUUAUAUCCGAACCAGAAGGCGGGUUAU | – | – | 315 nM | 717 nM |
| UUUAAAGGCACAUGAGGAUCACCCAUGUCCGGUACUAACAGACAGGAUAUGCAAGAUCCACUCAUGCAGAAGGGUCUGGCUUUU | – | – | 463 nM | 79.7 nM |
| CGAGAAAUCGUAGGAUAUGGUGAUGUACAUGAGGAUCACCCAUGUCCGUCUUCUCUCACAAGAUGCCAGAAGGACGAUUUCUGG | – | – | 712 nM | 122 nM |
| UAACCGUGAGGAUAUACAUGAGGAUCACCCAUGUAGCAAGCUACGUAACCCACCAUAUGUAGAAGGCACUAGGU | 73.1 nM | 47.6 nM | – | – |
| AAACAUGUCCGAGGAUAUCUGGAAACUUUUUCAAGAGAAGGCGGACAUGAGGAUCACCCAUGUCUCUCCUCAUCAAAUCCAAGU | 7.94 nM | 50.3 nM | – | – |
| UUUUUGUGAGGAUAUGCAAUAUCUUCUAUUUAUUAUUAAUUGCAGAAGGCACAUGAGGAUCACCCAUGUAUUUU | 19.2 nM | 24.2 nM | – | – |
| GUUAAGGUAGGAUAUACGAGAAUAUAGGGUAGAUAUAUAACACAUGAGGAUCACCCAUGUAGAAGGACCAAUUG | 33.8 nM | 95.6 nM | – | – |
